Assay results published in ChEMBL document CHEMBL2040734, “Benzothiazoles: search for anticancer agents” (2012).

Experiments:
Format in all cases: functional
[1] = tested on: HCT-15; test: Growth inhibition of human HCT15 cells after 48 hrs by sulforhodamine B assay; conditions: HCT-15, 48 h
Procedure, shortened: (§1)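 Adherent NCI-60 lines were grown in RPMI 1640 with 5% FBS and 2 mM L-glutamine, plated at 5000–40,000 cells/well and preincubated 24 h. They were then exposed to five concentrations (0.01–100 µM, from a DMSO stock) for 48 h at 37 °C, 5% CO2. Cells were fixed with cold TCA (10% final, 60 min, 4 °C) and stained with 0.4% SRB. Dye was solubilized in 10 mM Tris base and A515 read. GI50 was derived from time-zero, control and treated absorbances.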

[2] = tested on: A549; test: Cytotoxicity against human A549 cells assessed as cell growth at 1 uM after 48 hrs by sulforhodamine B assay; conditions: A549, 48 h, read-out: Activity
Procedure, shortened: (§2)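 NCI-60 five-dose screen. Cells were grown in RPMI 1640 with 5% FBS and 2 mM L-glutamine and preincubated 24 h. Compound (DMSO stock) was tested at 0.01, 0.1, 1, 10 and 100 µM for 48 h at 37 °C. Cells were fixed in situ with cold TCA (final 10%) and stained with 0.4% SRB. A515 was read, and percent growth was calculated against time-zero and control plates.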

[3] = tested on: UACC-257; test: Cytotoxicity against human UACC257 cells assessed as cell growth at 10 '-5 M after 48 hrs by sulforhodamine B assay; conditions: UACC-257, 48 h, read-out: Activity
[4] = tested on: SNB-75; test: Cytotoxicity against human SNB75 cells assessed as cell growth at 10 '-5 M after 48 hrs by sulforhodamine B assay; conditions: SNB-75, 48 h, read-out: Activity
[5] = tested on: HL-60(TB); test: Cytotoxicity against human HL-60(TB) cells assessed as cell growth at 10 uM after 48 hrs by sulforhodamine B assay; conditions: HL-60, 48 h, read-out: Activity
Procedure, shortened: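 NCI five-dose screen on the HL-60(TB) leukaemia line, grown in RPMI 1640 with 5% FBS and 2 mM L-glutamine and plated for 24 h before dosing. DMSO stocks were diluted in medium. Cells were exposed 48 h at 37 °C, then settled cells were fixed in 16% TCA (final) and stained with SRB, absorbance 515 nm. Percent growth = (Ti−Tz)/(C−Tz)×100, or (Ti−Tz)/Tz×100 when Ti<Tz.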

[6] = tested on: T47D; test: Cytotoxicity against human T47D cells assessed as cell growth at 1 uM after 48 hrs by sulforhodamine B assay; conditions: read-out: Activity
[7] = tested on: HCT-116; test: Growth inhibition of human HCT116 cells after 48 hrs by sulforhodamine B assay; conditions: HCT-116, 48 h; for CC50: read-out: LC50 (the source's name); procedure, shortened: as §1
[8] = tested on: MDA-MB-468; test: Growth inhibition of human MDA-MB-468 cells after 48 hrs by sulforhodamine B assay; conditions: MDA-MB-468, 48 h; for CC50: read-out: LC50 (the source's name); procedure, shortened: as §1
[9] = tested on: CCRF-CEM; test: Cytotoxicity against human CCRF-CEM cells assessed as cell growth at 1 uM after 48 hrs by sulforhodamine B assay; conditions: read-out: Activity
Procedure, shortened: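 CCRF-CEM suspension leukemia cells in RPMI 1640 with 5% FBS and 2 mM L-glutamine, plated 24 h before dosing. Five concentrations (0.01–100 µM) were applied from a DMSO stock for 48 h at 37 °C. Settled cells were fixed with 80% TCA (final 16%) and stained with SRB, with read-out at 515 nm. Percent growth was derived from time-zero and control absorbances.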

[10] = tested on: NCI/ADR-RES; test: Cytotoxicity against human NCI/ADR-RES cells assessed as cell growth at 0.01 uM after 48 hrs by sulforhodamine B assay; conditions: read-out: Activity
[11] = tested on: CAKI-1; test: Cytotoxicity against human Caki1 cells assessed as cell growth at 10 uM after 48 hrs by sulforhodamine B assay; conditions: CAKI-1, 48 h, read-out: Activity; procedure, shortened: as §2
[12] = tested on: NCI/ADR-RES; test: Growth inhibition of human NCI/ADR-RES cells after 48 hrs by sulforhodamine B assay; procedure, shortened: as §1
[13] = tested on: NCI-H522; test: Cytotoxicity against human NCI-H522 cells assessed as cell growth at 0.1 uM after 48 hrs by sulforhodamine B assay; conditions: NCI-H522, 48 h, read-out: Activity
[14] = tested on: MDA-MB-231; test: Cytotoxicity against human MDA-MB-231 cells assessed as cell growth at 10 uM after 48 hrs by sulforhodamine B assay; conditions: MDA-MB-231, 48 h, read-out: Activity
[15] = tested on: MDA-MB-468; test: Cytotoxicity against human MDA-MB-468 cells assessed as cell growth at 0.01 uM after 48 hrs by sulforhodamine B assay; conditions: MDA-MB-468, 48 h, read-out: Activity
[16] = tested on: TK-10; test: Cytotoxicity against human TK10 cells assessed as cell growth at 1 uM after 48 hrs by sulforhodamine B assay; conditions: TK-10, 48 h, read-out: Activity
[17] = tested on: A549; test: Cytotoxicity against human A549 cells assessed as cell growth at 100 uM after 48 hrs by sulforhodamine B assay; conditions: A549, 48 h, read-out: Activity; procedure, shortened: as §2
[18] = tested on: KM12; test: Cytotoxicity against human KM12 cells assessed as cell growth at 1 uM after 48 hrs by sulforhodamine B assay; conditions: KM12, 48 h, read-out: Activity
[19] = tested on: SF-539; test: Growth inhibition of human SF539 cells after 48 hrs by sulforhodamine B assay; conditions: SF-539, 48 h; procedure, shortened: as §1
[20] = tested on: MDA-MB-231; test: Cytotoxicity against human MDA-MB-231 cells assessed as cell growth at 0.01 uM after 48 hrs by sulforhodamine B assay; conditions: MDA-MB-231, 48 h, read-out: Activity
[21] = tested on: NCI-H522; test: Cytotoxicity against human NCI-H522 cells assessed as cell growth at 1 uM after 48 hrs by sulforhodamine B assay; conditions: NCI-H522, 48 h, read-out: Activity
[22] = tested on: HOP-62; test: Cytotoxicity against human HOP62 cells assessed as cell growth at 10 '-5 M after 48 hrs by sulforhodamine B assay; conditions: HOP-62, 48 h, read-out: Activity
Procedure, shortened: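 Primary one-dose screen across the NCI 60-line panel at 10 µM. Cells were grown in RPMI 1640 with 5% FBS and 2 mM L-glutamine and held 24 h before drug. Drug was diluted from a DMSO concentrate. Exposure was 48 h at 37 °C, 5% CO2. Cells were fixed with TCA and stained with SRB, with absorbance read at 515 nm. Percent growth was calculated against time-zero and untreated control.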

[23] = tested on: BT-549; test: Cytotoxicity against human BT549 cells assessed as cell growth at 0.1 uM after 48 hrs by sulforhodamine B assay; conditions: BT-549, 48 h, read-out: Activity; procedure, shortened: as §2
[24] = tested on: ACHN; test: Cytotoxicity against human ACHN cells assessed as cell growth at 0.01 uM after 48 hrs by sulforhodamine B assay; conditions: read-out: Activity; procedure, shortened: as §2
[25] = tested on: SW-620; test: Cytotoxicity against human SW620 cells assessed as cell growth at 0.1 uM after 48 hrs by sulforhodamine B assay; conditions: SW-620, 48 h, read-out: Activity

Row | Structure (SMILES) | GI50 [1] [nM] | LC50 [1] [nM] | TGI [1] [nM] | growth at 1 µM [2] [%] | growth at 10 µM [3] [%] | growth at 10 µM [4] [%] | growth at 10 µM [5] [%] | growth at 1 µM [6] [%] | GI50 [7] [nM] | TGI [7] [nM] | CC50 [7] [nM] | GI50 [8] [nM] | TGI [8] [nM] | CC50 [8] [nM] | growth at 1 µM [9] [%] | growth at 0.01 µM [10] [%] | growth at 10 µM [11] [%] | GI50 [12] [nM] | LC50 (lethal concentration, 50% net cell kill) [12] [nM] | TGI [12] [nM] | further results
1 | Cc1ccc2nc(Nc3c(C)cccc3C)sc2c1 | 920 | > 100000 | > 100000 | 83 | 56.1 | -15.5 | 30 | 75 | 2300 | > 100000 | > 100000 | 330 | > 100000 | > 100000 | 72 | 98 | 27 | 639 | > 100000 | > 100000 | growth at 0.1 µM [13]: 85%; growth at 10 µM [14]: 22%; growth at 0.01 µM [15]: 88%; growth at 1 µM [16]: 82%; growth at 100 µM [17]: 69%; growth at 1 µM [18]: 55%; GI50 [19]: 66800 nM; LC50 [19]: > 100000 nM; TGI [19]: > 100000 nM; growth at 0.01 µM [20]: 85%; growth at 1 µM [21]: 38%; growth at 10 µM [22]: 45.7%; growth at 0.1 µM [23]: 99%; growth at 0.01 µM [24]: 97%; growth at 0.1 µM [25]: 94%
2 | Clc1cccc(Cl)c1Nc1nc2cccc(Cl)c2s1 | 1160 | 5690 | 2570 | 55 | -33.3 | -26.9 | -47 | 46 | 1010 | 2190 | 4750 | 343 | 1740 | 5790 | 62 | 99 | -90 | 531 | 6230 | 2150 | growth at 0.1 µM [13]: 86%; growth at 10 µM [14]: -93%; growth at 0.01 µM [15]: 89%; growth at 1 µM [16]: 59%; growth at 100 µM [17]: -55%; growth at 1 µM [18]: 62%; GI50 [19]: 1480 nM; LC50 [19]: 6400 nM; TGI [19]: 3080 nM; growth at 0.01 µM [20]: 92%; growth at 1 µM [21]: 51%; growth at 10 µM [22]: -38.2%; growth at 0.1 µM [23]: 101%; growth at 0.01 µM [24]: 99%; growth at 0.1 µM [25]: 91%
